Series [1] has as its system E. coli expressing tetracycline destructase enzymes. The series can be described thus: Checkerboard whole cell inhibition assay. It is filed as cell-based. The conditions noted are these: co-administered with tetracycline antibiotics.
The nature of series [2]: Non-enzymatic stability on storage and in solution. To be noted: extended solution times (overnight), LCMS. It is filed as physicochemical.
The subject of series [3] is tetracycline destructase enzymes Tet(50), Tet(X), and Tet(X)_3. It is filed as biochemical. An outline of the steps: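 Enzymes expressed from pET28b(+) in E. coli BL21-Star (DE3) and Ni-NTA purified. Reactions in 100 mM TAPS pH 8.5 held 504 μM NADPH, 5.04 mM MgCl2, 25.3 μM tetracycline substrate, 0.4 μM enzyme and graded inhibitor, in triplicate. Absorbance at 380 or 400 nm was followed for 4 min. Initial velocities were plotted against log[inhibitor] and fitted by nonlinear regression for IC50. Controls: no-enzyme, no-inhibitor, no-substrate.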

The target in series [4] is T1, Tet(X) (Bacteroides thetaiotaomicron, UniProt Q93L51). The series can be described thus: In vitro inhibition of Tet. Type of series: biochemical.
The target in series [5] is T1, Tet(X). Kind of series: Tet. Type of series: biochemical. The conditions noted are these: decrease in 440 nm absorption band and extracted mass (LCMS).
Series [6] has as its system E. coli expressing Tet(X). The series can be described thus: Whole cell resistance of E. coli expressing Tet. It is filed as cell-based.
The target of series [7] is T2, Tet(50) (Unknown prokaryotic organism, UniProt A0A059WYP6). Kind of series: In vitro inhibition of Tet. It is filed as biochemical. To be noted: degradation of tetracycline antibiotics by soil-derived Tet(50). An outline of the steps: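 Ni-NTA-purified enzyme, dialysed into 50 mM K2HPO4 pH 8.0, 150 mM NaCl, 1 mM DTT. A380 or A400 followed continuously for 4 min. No-enzyme control was set to 1 × 10^15 inhibitor, no-inhibitor control to 1 × 10^−15. No-substrate controls were also run.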

For series [8], the target named is T2, Tet(50). The series can be described thus: Exposure of aDem to Tet. It is filed as biochemical. The conditions noted are these: Tet(50) with NADPH, no tetracycline, LCMS.
Where [9] appears, read: apparent IC50, Tet(X)-mediated degradation of tigecycline.

Entries after “also recorded” stand apart in the source; their conditions may differ. Where a name gives a salt, the structure may show the parent alone. Read-outs that look alike come from different tables or passages of the source.

Consider `Cc1c2c(c(O)c3c(O)ccc(I)c13)C(=O)[C@]1(O)C(=O)C(C(N)=O)=C(O)[C@@H](N(C)C)[C@@H]1C2.Cl` [7-I-aTc, (4S,4aS,12aS)-4-(dimethylamino)-3,10,11,12a-tetrahydroxy-7-iodo-6-methyl-1,12-dioxo-1,4,4a,5,12,12a-hexahydrotetracene-2-carboxamide hydrochloride], for which the “whole cell inhibition / rescue of tetracycline activity” value (shortened to “whole cell inhibition / rescue”) in series [1] is listed as “limited activity; also recorded: no inhibitory activity”. Besides, the “non-enzymatic degradation in solution” value in series [2] is “non-enzymatic degradation of 7-I-aTc in solution was observed; also recorded: some non-enzymatic degradation”. The “in vitro destructase inhibitory activity” value in series [3] was “potent in vitro destructase inhibitory activity”.
In general, IC50 refers to the concentration that inhibits the measured activity by half. `Cc1c2c(c(O)c3c(O)cccc13)C(=O)[C@]1(O)C(=O)C(C(N)=O)=C(O)[C@@H](N(C)C)[C@@H]1C2` [aTc, anhydrotetracycline, reference compound] showed a half-inhibitory concentration (IC50) in series [4] of 400 to 1500 nM. Besides, the “whole cell inhibition / rescue” value in series [1] is reported as “performs well”. Besides, the “enzymatic degradation by Tet(X)” value in series [5] is given as “substrate for Tet(X)”. Further, the inhibition model result in series [3] (Lineweaver-Burk plots, degradation of tetracycline) is reported as “mixed competitive/non-competitive inhibition model”.
Consider `CN(C)c1cc(NC(=O)CNC(C)(C)C)c(O)c2c1C[C@H]1C[C@H]3[C@H](N(C)C)C(O)=C(C(N)=O)C(=O)[C@@]3(O)C(O)=C1C2=O` [tigecycline], for which the “resistance, increase over empty vector controls” value in series [6] is on record as 2 fold.
As for `Cc1c2c(c(O)c3c(O)c(Br)ccc13)C(=O)[C@]1(O)C(=O)C(C(N)=O)=C(O)[C@@H](N(C)C)[C@@H]1C2.Cl` [9-Br-aTc, (4S,4aS,12aS)-9-bromo-4-(dimethylamino)-3,10,11,12a-tetrahydroxy-6-methyl-1,12-dioxo-1,4,4a,5,12,12a-hexahydrotetracene-2-carboxamide hydrochloride], the “whole cell inhibition / rescue” value in series [1] is reported as “limited activity”. For the same compound, the “non-enzymatic degradation in solution” value in series [2] is listed as “some non-enzymatic degradation”. In addition, in series [3], the “in vitro destructase inhibitory activity” value is recorded as “potent in vitro destructase inhibitory activity”.
`Cc1c2c(c(O)c3c(O)ccc(Cl)c13)C(=O)[C@]1(O)C(=O)C(C(N)=O)=C(O)[C@@H](N(C)C)[C@@H]1C2` [aCTc, (4S,4aS,12aS)-7-chloro-4-(dimethylamino)-3,10,11,12a-tetrahydroxy-6-methyl-1,12-dioxo-1,4,4a,5,12,12a-hexahydrotetracene-2-carboxamide hydrochloride]: in series [4] (setting [9]), the IC50 fell in the range of 400 to 1500 nM.
For `CN(C)[C@@H]1C(O)=C(C(N)=O)C(=O)[C@@]2(O)C(=O)c3c(cc4c(Cl)ccc(O)c4c3O)C[C@@H]12.Cl` [aDem, (4S,4aS,12aS)-7-chloro-4-(dimethylamino)-3,10,11,12a-tetrahydroxy-1,12-dioxo-1,4,4a,5,12,12a-hexahydrotetracene-2-carboxamide hydrochloride], the half-inhibitory concentration (IC50) in series [4] (apparent IC50, Tet(X)-mediated degradation of tetracycline antibiotics (tetracycline, demeclocycline)) was in the range of 1000 to 4000 nM; in series [4] (setting [9]), 400 to 1500 nM. For the same compound, the entries for the “in vitro inhibitory activity against enzymatic degradation by Tet(50)” value in series [7] and in series [7] (listed as 7) were “performed poorly” and “poor in vitro inhibitory activity”, respectively. Further, in series [1], the “whole cell inhibition / rescue” value is recorded as “rescues tetracycline activity”. Besides, the “decrease in extracted mass over time” value in series [8] was “no measurable decrease”.

Values taken from publication PMC6490184 (ACS infectious diseases, 2019).
